The nature of data set [1]: Apparent permeability across apical to basal side in MDCK-II cells at 10 uM measured for 120 mins by LC-MS/MS analysis. The data set is classed as ADME, cell-based, Canis lupus familiaris. The conditions noted are these: dog. In outline:
(§1)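 MDCK monolayers were grown on Transwell inserts (5 x 10^4 cells/cm²) and used at day 5. Compound at 10 μM in HBSS with 10 mM Hepes, pH 7.40, was dosed apically or basolaterally and incubated at 37±1 °C. Lucifer yellow passage below 1% confirmed monolayer integrity.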

A short description of data set [2]: Apparent permeability across basal to apical side in MDCK-II cells at 10 uM measured for 120 mins by LC-MS/MS analysis. The data set is classed as ADME, cell-based, Canis lupus familiaris. The conditions noted are these: dog. In outline:
as §1

Data set [3] in a line: Apparent permeability across apical to basal side in MDCK-II cells assessed as compound recovery at 10 uM measured for 120 mins by LC-MS/MS analysis. In kind it is ADME, cell-based, Canis lupus familiaris. As to conditions: dog, read-out: Drug recovery. The method, boiled down:
(§2)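 MDCK monolayers were grown on Transwell inserts (5 x 10^4 cells/cm²) and used at day 5. Compound at 10 μM in HBSS with 10 mM Hepes, pH 7.40, was dosed apically or basolaterally and incubated at 37±1 °C. Receiver and donor samples were taken at 120 min and quantified by LC-MS/MS against an internal standard. Lucifer yellow passage below 1% confirmed monolayer integrity.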

Data set [4] in a line: Apparent permeability across basal to apical side in MDCK-II cells assessed as compound recovery at 10 uM measured for 120 mins by LC-MS/MS analysis. In kind it is ADME, cell-based, Canis lupus familiaris. As to conditions: dog, read-out: Drug recovery. The method, boiled down: as §2
A short description of data set [5]: Stability in mouse liver microsomes assessed as half life at 1 uM preincubated for 10 mins followed by reaction initiation measured upto 60 mins in presence of NADPH. The data set is classed as ADME, Microsome. The conditions noted are these: time < 70 min. The method, boiled down:
(§3)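 Compound at 1 μM final was incubated with 0.5 mg/mL mouse, rat, dog, monkey or human liver microsomes in 100 mM PBS, pH 7.4, with 1 mM NADPH at 37 °C after a 10 min preincubation. Reactions were stopped at 0, 5, 15, 30 and 60 min with ice-cold acetonitrile containing tolbutamide. Supernatants were taken for bioanalysis.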
Background: Microsomes from liver hold many membrane-bound enzymes, among them those of drug oxidation.

The nature of data set [6]: Stability in mouse liver microsomes assessed as intrinsic clearance measured per mg protein at 1 uM preincubated for 10 mins followed by reaction initiation measured upto 60 mins in presence of NADPH. The data set is classed as ADME, Microsome. The conditions noted are these: time < 70 min, read-out: CLH. In outline: as §3
Data set [7] is described as follows: Stability in rat liver microsomes assessed as half life at 1 uM preincubated for 10 mins followed by reaction initiation measured upto 60 mins in presence of NADPH. The data set is classed as ADME, Microsome. The conditions noted are these: time < 70 min. In outline: as §3
Data set [8] can be described thus: Stability in rat liver microsomes assessed as intrinsic clearance measured per mg protein at 1 uM preincubated for 10 mins followed by reaction initiation measured upto 60 mins in presence of NADPH. The data set is classed as ADME, Microsome. As to conditions: time < 70 min, read-out: CLH. In outline: as §3
A short description of data set [9]: Stability in dog liver microsomes assessed as half life at 1 uM preincubated for 10 mins followed by reaction initiation measured upto 60 mins in presence of NADPH. In kind it is ADME, Canis lupus familiaris, Microsome. The conditions noted are these: time < 70 min. In outline:
as §3

The nature of data set [10]: Stability in dog liver microsomes assessed as intrinsic clearance measured per mg protein at 1 uM preincubated for 10 mins followed by reaction initiation measured upto 60 mins in presence of NADPH. In kind it is ADME, Canis lupus familiaris, Microsome. As to conditions: time < 70 min, read-out: CLH. The method, boiled down: as §3
Data set [11] in a line: Stability in monkey liver microsomes assessed as half life at 1 uM preincubated for 10 mins followed by reaction initiation measured upto 60 mins in presence of NADPH. In kind it is ADME, Macaca mulatta, Microsome. The conditions noted are these: rhesus monkey, time < 70 min. In outline:
as §3

Data set [12] in a line: Stability in monkey liver microsomes assessed as intrinsic clearance measured per mg protein at 1 uM preincubated for 10 mins followed by reaction initiation measured upto 60 mins in presence of NADPH. The data set is classed as ADME, Macaca mulatta, Microsome. The conditions noted are these: rhesus monkey, time < 70 min, read-out: CLH. The method, boiled down:
as §3

Data set [13] in a line: Stability in human liver microsomes assessed as half life at 1 uM preincubated for 10 mins followed by reaction initiation measured upto 60 mins in presence of NADPH. The conditions noted are these: time < 70 min. The data set is classed as ADME, Microsome. In outline: as §3
Data set [14] in a line: Stability in human liver microsomes assessed as intrinsic clearance measured per mg protein at 1 uM preincubated for 10 mins followed by reaction initiation measured upto 60 mins in presence of NADPH. In kind it is ADME, Microsome. The conditions noted are these: time < 70 min, read-out: CLH. In outline: as §3
Data set [15] in a line: Half life in BALB/c mouse at 2 mg/kg, iv measured for 24 hrs by LCMS analysis. The data set is classed as ADME, organism-based. As to conditions: in vivo. The method, boiled down:
(§4)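 Male Balb/c mice, 9 per group, dosed intravenously at 2 mg/kg. Blood was drawn into EDTA-K2 tubes at 0.083, 0.25, 0.5, 1, 2, 4, 6, 8 and 24 h. Plasma was separated by centrifugation at 2000 g for 10 min and precipitated with acetonitrile containing tolbutamide internal standard. Analysis was by LC-MS on a polar C18 column with a water/acetonitrile 0.1% formic acid gradient.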

Data set [16] is described as follows: Clearance in BALB/c mouse at 2 mg/kg, iv measured for 24 hrs by LCMS analysis. The data set is classed as ADME, organism-based. As to conditions: in vivo. The method, boiled down: as §4
Data set [17] can be described thus: AUClast in BALB/c mouse at 2 mg/kg, iv measured for 24 hrs by LCMS analysis. The data set is classed as ADME, organism-based. Also noted: time 24 hrs, dose 2 mg/kg, route iv. As to conditions: in vivo. The method, boiled down: as §4
Data set [18] is described as follows: Apparent volume of distribution in BALB/c mouse at 2 mg/kg, iv measured for 24 hrs by LCMS analysis. The data set is classed as ADME, organism-based. As to conditions: in vivo, read-out: Vz. In outline: as §4
The nature of data set [19]: Half life in BALB/c mouse at 5 mg/kg, po measured for 24 hrs by LCMS analysis. The data set is classed as ADME, organism-based. The conditions noted are these: in vivo. In outline: (§5)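 Male Balb/c mice, 9 per group, dosed intragastrically at 5 mg/kg; the same compounds were also given iv at 2 mg/kg. Blood was drawn into EDTA-K2 tubes at 0.25, 0.5, 1, 2, 4, 6, 8 and 24 h. Plasma proteins were precipitated with acetonitrile containing tolbutamide. Quantification was by LC-MS on a C18 column with a formic acid water/acetonitrile gradient.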

Data set [20] can be described thus: AUClast in BALB/c mouse at 5 mg/kg, po measured for 24 hrs by LCMS analysis. Also noted: dose 5 mg/kg, time 24 hrs, route po. The conditions noted are these: in vivo. The data set is classed as ADME, organism-based. The method, boiled down:
as §5

A short description of data set [21]: Cmax in BALB/c mouse at 5 mg/kg, po measured for 24 hrs by LCMS analysis. The conditions noted are these: in vivo. Also noted: dose 5 mg/kg, time 24 hrs, route po. In kind it is ADME, organism-based. The method, boiled down: as §5
The nature of data set [22]: Tmax in BALB/c mouse at 5 mg/kg, po measured for 24 hrs by LCMS analysis. In kind it is ADME, organism-based. The conditions noted are these: in vivo. The method, boiled down: as §5
A short description of data set [23]: Oral bioavailability in BALB/c mouse at 5 mg/kg measured for 24 hrs by LCMS analysis. In kind it is ADME, organism-based. As to conditions: in vivo. In outline:
as §5

Data set [24] addresses Protein cereblon/Tyrosine-protein kinase BTK (Homo sapiens) (UniProt Q06187+Q96SW2). In words: PROTAC activity at CRBN/ BTK in human Ramos cells assessed as induction of BTK degradation at 500 nM incubated for 24 hrs by immunoblot analysis relative to control. The data set is classed as cell-based. In outline: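 Ramos cells in supplemented RPMI 1640 were plated at 3×10^5 cells/well and treated with compound for 24 h. Lysates in SDS sample buffer were heated at 100 °C for 15 min and run on 10% SDS-PAGE, then transferred to PVDF. Membranes were probed overnight at 4 °C for BTK, GSPT1 and β-actin.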

Data set [25] is described as follows: Solubility in DMSO:Cremophor EL:1xPBS mixture at 10 mg/ml. In kind it is physicochemical.
Data set [26] in a line: Solubility in DMSO:Cremophor EL:1xPBS mixture at 10 mg/ml incubated for 7 days. The conditions noted are these: 168 h, time 7 day. The data set is classed as physicochemical.

Each structure is given as a SMILES string.

Sequence of Protein cereblon/Tyrosine-protein kinase BTK (Homo sapiens) (Q06187 2-659 limits assumed): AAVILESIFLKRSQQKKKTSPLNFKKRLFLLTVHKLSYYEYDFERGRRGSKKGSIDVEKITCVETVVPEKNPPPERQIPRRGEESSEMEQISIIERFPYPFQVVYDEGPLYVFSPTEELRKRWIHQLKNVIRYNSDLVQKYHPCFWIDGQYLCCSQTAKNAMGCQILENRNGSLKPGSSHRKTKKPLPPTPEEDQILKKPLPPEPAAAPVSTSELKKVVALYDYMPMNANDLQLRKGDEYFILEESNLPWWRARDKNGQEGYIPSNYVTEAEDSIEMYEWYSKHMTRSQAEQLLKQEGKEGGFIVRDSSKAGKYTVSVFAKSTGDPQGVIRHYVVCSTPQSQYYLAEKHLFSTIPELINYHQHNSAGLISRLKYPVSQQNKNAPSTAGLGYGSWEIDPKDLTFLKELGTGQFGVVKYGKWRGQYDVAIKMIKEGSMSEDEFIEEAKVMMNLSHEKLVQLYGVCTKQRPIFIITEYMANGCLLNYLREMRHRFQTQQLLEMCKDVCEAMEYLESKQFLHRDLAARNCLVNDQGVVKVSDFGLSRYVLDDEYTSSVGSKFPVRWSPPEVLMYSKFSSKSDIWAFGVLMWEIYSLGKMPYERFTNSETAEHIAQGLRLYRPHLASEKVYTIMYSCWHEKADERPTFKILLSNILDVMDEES
Sequence of Protein cereblon/Tyrosine-protein kinase BTK (Homo sapiens) (Q96SW2 whole entry partner): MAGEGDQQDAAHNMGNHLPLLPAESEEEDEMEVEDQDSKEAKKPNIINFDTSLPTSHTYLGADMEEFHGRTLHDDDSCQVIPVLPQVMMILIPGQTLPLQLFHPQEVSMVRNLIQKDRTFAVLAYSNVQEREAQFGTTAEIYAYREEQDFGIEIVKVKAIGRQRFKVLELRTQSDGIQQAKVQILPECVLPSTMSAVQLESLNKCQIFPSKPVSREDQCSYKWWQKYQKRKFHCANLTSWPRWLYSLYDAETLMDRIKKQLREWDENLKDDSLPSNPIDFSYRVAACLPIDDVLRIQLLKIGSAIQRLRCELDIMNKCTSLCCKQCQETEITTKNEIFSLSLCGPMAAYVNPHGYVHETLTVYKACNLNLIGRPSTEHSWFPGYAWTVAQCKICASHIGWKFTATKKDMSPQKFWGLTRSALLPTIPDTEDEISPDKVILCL

Usually Papp A→B stands for how fast a substance crosses the layer from the apical side. As a reminder, the Papp B→A is how fast a substance crosses the layer from the basolateral side. As a reminder, the half-life is the time needed for the level to fall by half in the phase considered. As usually defined, the clearance is the rate of elimination divided by the concentration. By AUC(0-t) is commonly meant the area under the concentration-time curve up to a stated or last time point. One may read the Cmax as the peak of the concentration-time curve. The term Tmax denotes the time from dosing to the highest level. For orientation: bioavailability means the share of a dose that reaches the circulation, judged against a reference dose that is usually intravenous. On to `Nc1ncnc2c1c(-c1ccc(Oc3ccccc3)cc1)nn2[C@@H]1CCCN(C(=O)Cc2ccc(Nc3ccc4c(c3)CN(C3CCC(=O)NC3=O)C4=O)cc2)C1` (stereo partly drawn), for which the Papp A→B at 2 h, 10 µM in data set [1] is 0.001 ×10⁻⁶ cm/s. Also, the Papp B→A at 2 h, 10 µM in [2] was determined as 0.071 ×10⁻⁶ cm/s. The recovery at 2 h, 10 µM in data set [3] came to 107%; in [4], 101%. The half-life at 1 µM was 12.1 min in [5]; 14.6 min in data set [7]; 23 min in data set [9]; 10 min in data set [11]; 14.4 min in data set [13]. The microsomal CLint at 1 µM is 115 µL/min/mg in data set [6]; 95 µL/min/mg in [8]; 60.3 µL/min/mg in data set [10]; 139 µL/min/mg in data set [12]; 96.2 µL/min/mg in data set [14]. Further, the half-life in data set [15] was 309 min; in data set [19] it was 68.4 min. Moreover, the clearance in data set [16] was 5.17 mL/min/kg. The AUC(0-t) at 24 h is 6400 ng·h/mL in [17] and 357 ng·h/mL in data set [20]. Besides, in [18], the Vd came out at 2.31 L/kg. In [21], this compound yielded a Cmax of 364 ng/mL. Besides, the Tmax in data set [22] turned out to be 30 min. In data set [23], this compound registered a bioavailability of 2.23%.

Regarding `Nc1ncnc2c1c(-c1ccc(Oc3ccccc3)cc1)nn2[C@@H]1CCCN(C(=O)Nc2ccc3c(c2)C(=O)N(C2CCC(=O)NC2=O)C3=O)C1` (stereo partly drawn), the Activity in data set [24] was 100%.

As for `Nc1ncnc2c1c(-c1ccc(Oc3ccccc3)cc1)nn2C1CCN(C(=O)Cc2ccc(Nc3ccc4c(c3)CN(C3CCC(=O)NC3=O)C4=O)cc2)CC1` (stereo not drawn), the Papp A→B at 2 h, 10 µM in data set [1] came out at 0.003 ×10⁻⁶ cm/s. For the same compound, the Papp B→A at 2 h, 10 µM in data set [2] was found to be 0.25 ×10⁻⁶ cm/s. The recovery at 2 h, 10 µM in data set [3] was 98.5%; in data set [4], 101%. For the same compound, the half-life at 1 µM in [5] worked out at 13 min; in data set [7], 24.8 min; in [9], 28.5 min; in [11], 8.91 min; in data set [13], 9.46 min. The microsomal CLint at 1 µM in [6] was found to be 107 µL/min/mg; in data set [8], 55.9 µL/min/mg; in data set [10], 48.7 µL/min/mg; in [12], 156 µL/min/mg; in [14], 147 µL/min/mg. The half-life was 296 min in data set [15] and 87 min in [19]. The same compound had a clearance in [16] of 4.08 mL/min/kg. Moreover, the AUC(0-t) at 24 h amounted to 8120 ng·h/mL in [17] and 103 ng·h/mL in [20]. In addition, the Vd in data set [18] amounted to 1.74 L/kg. Moreover, the Cmax in data set [21] is 83.2 ng/mL. For the same compound, the Tmax in data set [22] is 30 min. The bioavailability in [23] is 0.51%.

For the compound `Nc1ncnc2c1c(-c1ccc(Oc3ccccc3)cc1)nn2C1CCN(C2CN(C3CN(c4ccc5c(c4)C(=O)N(C4CCC(=O)NC4=O)C5=O)C3)C2)CC1` (stereo not drawn), the solubility entry in data set [25] and in data set [26] was “Insoluble” each time.

With `CC(C)NCC(O)COc1ccc(CC(N)=O)cc1` (stereo not drawn) [ATENOLOL], the recovery at 2 h, 10 µM was 94.4% in [3] and 99.5% in data set [4].

`C=CC(=O)N1CCC[C@@H](n2nc(-c3ccc(Oc4ccccc4)cc3)c3c(N)ncnc32)C1` [IBRUTINIB]: the solubility result in data set [25] is given as “Soluble”; in data set [26], “Insoluble”.
